Source: ChEMBL document CHEMBL1141908, “Inositol tripyrophosphate: a new membrane permeant allosteric effector of haemoglobin” (2005)
Several values for one entry are separate records, joined by “and”; a condition that tells them apart may be missing. Equal entries are not always repeated.

Tests used:
Mus musculus [1] = species: Mus musculus; assay: In vitro P50 value of whole blood of murine was determined after incubation with compound (concentration 30 mM); type: functional
Outline: (§1)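 Whole blood (human, murine or porcine) incubated 1:1 vol/vol with effector solution at 290–310 mOsM, pH 7, for 60 min at 37 C. Cells then washed three times in 20 mM bis-Tris, pH 7, 308 mOsM. Hb–O2 curves read on a Hemox Analyzer in 20 mM Hemox buffer, pH 7.1–7.2, 37 C. P50 shift in % reported as mean of four values ± SD.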

Mus musculus [2] = species: Mus musculus; assay: In vitro percent P50 value of whole blood of murine was determined after incubation with compound (concentration 30 mM); type: functional; outline: as §1
[3] = biological target: Hemoglobin beta chain (Mus musculus) (UniProt P02089); assay: In vitro P50 value of free haemoglobin of murine was determined after incubation with compound (concentration 60 mM); type: functional
Chain of Hemoglobin beta chain (Mus musculus) (P02089 whole entry): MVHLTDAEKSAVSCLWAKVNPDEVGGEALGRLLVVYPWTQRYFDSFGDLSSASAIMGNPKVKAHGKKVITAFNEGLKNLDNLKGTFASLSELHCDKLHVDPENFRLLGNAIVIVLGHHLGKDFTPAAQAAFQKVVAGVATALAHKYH
Outline: (§2)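 Free haemoglobin (human or murine) was mixed with a 60 mM compound solution adjusted to pH 6.9–7.1. Oxy-Hb dissociation curves were recorded on a Hemox Analyzer. P50 is the O2 partial pressure at 50% Hb saturation, and the shift is expressed as a percentage of untreated Hb. Means of three to ten P50 values were calculated, depending on the compound and species.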

[4] = biological target: Hemoglobin beta chain (Mus musculus) (UniProt P02089); assay: In vitro percent P50 value of free haemoglobin of murine was determined after incubation with compound (concentration 60 mM); type: functional; outline: as §2
[5] = In vitro P50 value of free haemoglobin of human was determined after incubation with compound (concentration 60 mM)
[6] = In vitro percent P50 value of free haemoglobin of human was determined after incubation with compound (concentration 60 mM)
[7] = biological target: Hemoglobin subunit beta (Sus scrofa) (UniProt P02067); assay: In vitro P50 value of free haemoglobin of procine was determined after incubation with compound (concentration 60 mM); type: functional
Chain of Hemoglobin subunit beta (Sus scrofa) (P02067 whole entry): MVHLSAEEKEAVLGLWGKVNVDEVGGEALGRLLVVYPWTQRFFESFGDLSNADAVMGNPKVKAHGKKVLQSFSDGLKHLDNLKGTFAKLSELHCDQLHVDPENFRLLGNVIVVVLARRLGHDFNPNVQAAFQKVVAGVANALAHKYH
Outline: (§3)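 Porcine free Hb mixed with the effector solution (60 mM; pH adjusted to 6.9–7.1). Hb–O2 dissociation curves recorded on a Hemox Analyzer. P50 is the pO2 at 50% Hb saturation. Shift reported as % change versus control; means of three P50 values.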

[8] = biological target: Hemoglobin subunit beta (Sus scrofa) (UniProt P02067); assay: In vitro percent P50 value of free haemoglobin of procine was determined after incubation with compound (concentration 60 mM); type: functional; outline: as §3
Homo sapiens [9] = species: Homo sapiens; assay: In vitro P50 value of whole blood of human was determined after incubation with compound (concentration 30 mM); type: functional; outline: as §1
[10] = In vitro P50 value of whole blood of procine was determined after incubation with compound (concentration 30 mM); type: functional, Sus scrofa; settings: in the assay text read “concentration 60 mM” for “concentration 30 mM”; outline: as §1
Homo sapiens [11] = species: Homo sapiens; assay: In vitro percent P50 value of whole blood of human was determined after incubation with compound (concentration 60 mM); type: functional; outline: as §1
Mus musculus [12] = species: Mus musculus; assay: In vitro percent P50 value of whole blood of murine was determined after incubation with compound (concentration 4 mM); type: functional; outline: as §1
[13] = In vitro percent P50 value of whole blood of procine was determined after incubation with compound (concentration 60 mM); type: functional, Sus scrofa; outline: as §1
Homo sapiens [14] = species: Homo sapiens; assay: In vitro percent P50 value of whole blood of human was determined after incubation with compound (concentration 30 mM); type: functional; outline: as §1
Mus musculus [15] = species: Mus musculus; assay: In vitro percent P50 value of whole blood of murine was determined after incubation with compound (concentration 60 mM); type: functional; outline: as §1

SMILES | P50 (Mus musculus [1]) [Torr] | P50 (Mus musculus [2]) [%] | P50 [3] | P50 [4] | further results
NC1CCCCCCC1.NC1CCCCCCC1.NC1CCCCCCC1.NC1CCCCCCC1.NC1CCCCCCC1.NC1CCCCCCC1.O=P1(O)OC2C3OP(=O)(O)OP(=O)(O)OC3C3OP(=O)(O)OP(=O)(O)OC3C2OP(=O)(O)O1 (centres undefined) [listing 1 of 2 here] | 41.7 | 10 |  |  | 
O=P1(O)OC2C3OP(=O)(O)OP(=O)(O)OC3C3OP(=O)(O)OP(=O)(O)OC3C2OP(=O)(O)O1.c1ccncc1.c1ccncc1.c1ccncc1.c1ccncc1.c1ccncc1 (centres undefined) |  |  | 50 Torr | 100% | P50 [5]: 31.6 Torr; P50 [6]: 107%
O=P1(O)OC2C3OP(=O)(O)OP(=O)(O)OC3C3OP(=O)(O)OP(=O)(O)OC3C2OP(=O)(O)O1 (centres undefined) |  |  | 69.7 Torr [middle of 4 runs] | 189% [middle of 4 runs] | P50 [7]: 68.1 Torr; P50 [8]: 209%; P50 [5]: 49.8 Torr and 33.1 Torr; P50 [6]: 225% and 170%
O=P1([O-])OC2C3OP(=O)([O-])OP(=O)([O-])OC3C3OP(=O)([O-])OP(=O)([O-])OC3C2OP(=O)([O-])O1.[Na+].[Na+].[Na+].[Na+].[Na+].[Na+] (centres undefined) [ITPP SODIUM SALT] |  |  |  |  | P50 (Homo sapiens [9]): 30.8 Torr; P50 [10]: 44.2 Torr; P50 (Homo sapiens [11]): 39%; P50 (Mus musculus [12]): 29%; P50 [13]: 40%
CN(C)C1CCCCC1.CN(C)C1CCCCC1.CN(C)C1CCCCC1.CN(C)C1CCCCC1.CN(C)C1CCCCC1.CN(C)C1CCCCC1.O=P1(O)OC2C3OP(=O)(O)OP(=O)(O)OC3C3OP(=O)(O)OP(=O)(O)OC3C2OP(=O)(O)O1 (centres undefined) [listing 1 of 2 here] | 45.5 | 20 |  |  | 
O=P1(O)OC2C3OP(=O)(O)OP(=O)(O)OC3C3OP(=O)(O)OP(=O)(O)OC3C2OP(=O)(O)O1.c1ccncc1.c1ccncc1.c1ccncc1.c1ccncc1.c1ccncc1 (centres undefined) [ITPP PYRIDINIUM SALT] | 42.7 | 13 |  |  | P50 (Homo sapiens [9]): 24.3 Torr; P50 (Homo sapiens [14]): 10%
CN(C)C1CCCCC1.CN(C)C1CCCCC1.CN(C)C1CCCCC1.CN(C)C1CCCCC1.CN(C)C1CCCCC1.CN(C)C1CCCCC1.O=P1(O)OC2C3OP(=O)(O)OP(=O)(O)OC3C3OP(=O)(O)OP(=O)(O)OC3C2OP(=O)(O)O1 (centres undefined) [listing 2 of 2 here] |  |  | 45.1 Torr | 81% | 
NC1CCCCCC1.NC1CCCCCC1.NC1CCCCCC1.NC1CCCCCC1.NC1CCCCCC1.NC1CCCCCC1.O=P1(O)OC2C3OP(=O)(O)OP(=O)(O)OC3C3OP(=O)(O)OP(=O)(O)OC3C2OP(=O)(O)O1 (centres undefined) [listing 1 of 2 here] |  |  | 43.8 Torr | 76% | 
NC1CCCCCC1.NC1CCCCCC1.NC1CCCCCC1.NC1CCCCCC1.NC1CCCCCC1.NC1CCCCCC1.O=P1(O)OC2C3OP(=O)(O)OP(=O)(O)OC3C3OP(=O)(O)OP(=O)(O)OC3C2OP(=O)(O)O1 (centres undefined) [listing 2 of 2 here] | 41.3 | 9 |  |  | 
C1CNCCN1.C1CNCCN1.C1CNCCN1.O=P1(O)OC2C3OP(=O)(O)OP(=O)(O)OC3C3OP(=O)(O)OP(=O)(O)OC3C2OP(=O)(O)O1 (centres undefined) [ITPP TRIPIPERAZINIUM SALT] | 42.3 | 8 |  |  | 
O=P1([O-])OC2C3OP(=O)([O-])OP(=O)([O-])OC3C3OP(=O)([O-])OP(=O)([O-])OC3C2OP(=O)([O-])O1.[Ca+2].[Ca+2].[Ca+2] (centres undefined) | 55.3 |  |  |  | P50 (Homo sapiens [9]): 31 Torr; P50 (Homo sapiens [14]): 25%; P50 (Mus musculus [15]): 38%
C1CNCCN1.C1CNCCN1.C1CNCCN1.C1CNCCN1.C1CNCCN1.C1CNCCN1.O=P1(O)OC2C3OP(=O)(O)OP(=O)(O)OC3C3OP(=O)(O)OP(=O)(O)OC3C2OP(=O)(O)O1 (centres undefined) [ITPP PIPERAZINIUM] | 41.9 | 7 |  |  | 
NC1CCCCCCC1.NC1CCCCCCC1.NC1CCCCCCC1.NC1CCCCCCC1.NC1CCCCCCC1.NC1CCCCCCC1.O=P1(O)OC2C3OP(=O)(O)OP(=O)(O)OC3C3OP(=O)(O)OP(=O)(O)OC3C2OP(=O)(O)O1 (centres undefined) [listing 2 of 2 here] |  |  | 30.6 Torr | 23% | 
